Where “and” joins values, the source holds several entries; their conditions need not be identical. Identical values can stand only once. Non-standard residues stand in square brackets, D forms with d. Residues, ends and D or L forms follow the SMILES beside them.
Tested on: HEK-293T
Assay: Multiplex assay against HEK293T
Assay type: toxicity, cell-based
Conditions: human
How it was run: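 Per cents of healthy-nucleus cells form the tubulin, mitochondrial-mass and membrane-permeability phenotype values. Live cells were stained at seeding with Hoechst33342, BioTracker Green Microtubule Cytoskeleton Dye, MitoTracker Red and Annexin V Alexa Fluor 680. After compound addition they were imaged on a CQ1 microscope at 37°C and 5% CO2, and CellPathfinder machine-learning gating split them into Hoechst high-intensity objects or normal cells, normal cells into healthy, pyknosed or fragmented nuclei, and pyknosed cells into mitotic or apoptotic.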

[1] = 12 h, 1 µM, compound concentration 1 uM
[2] = 12 h, 10 µM, compound concentration 10 uM
[3] = 24 h, 1 µM, compound concentration 1 uM
[4] = 24 h, 10 µM, compound concentration 10 uM
[5] = 48 h, 1 µM, compound concentration 1 uM
[6] = 48 h, 10 µM, compound concentration 10 uM

CCC(=O)OCC(=O)[C@@]1(OC(=O)CC)[C@@H](C)C[C@H]2[C@@H]3CCC4=CC(=O)C=C[C@]4(C)[C@@]3(Cl)[C@@H](O)C[C@@]21C [BECLOMETHASONE DIPROPIONATE]
Population Apoptotic (%) [1]: 43% and 47%
Population Fragmented Nuclei (%) [1]: 8% and 5%
Population Healthy Nuclei (%) [1]: 75% and 74%
Population Hoechst High Intensity Objects (%) [1]: 7% and 4%
Population Membrane Permeable-Phenotype (%) [1]: 0%
Population Mitochondria Different-Phenotype (%) [1]: 60% and 75%
Population Mitotic Cells (%) [1]: 56% and 52%
Population Normal (%) [1]: 92% and 95%
Population Pyknosed Nuclei (%) [1]: 15% and 19%
Population Tubulin-Different-Phenotype (%) [1]: 48% and 42%
Total Cell Count [1]: 388 and 356
Population Apoptotic (%) [2]: 60% and 68%
Population Fragmented Nuclei (%) [2]: 8% and 6%
Population Healthy Nuclei (%) [2]: 66%
Population Hoechst High Intensity Objects (%) [2]: 14% and 16%
Population Membrane Permeable-Phenotype (%) [2]: 0%
Population Mitochondria Different-Phenotype (%) [2]: 87% and 93%
Population Mitotic Cells (%) [2]: 39% and 31%
Population Normal (%) [2]: 85% and 83%
Population Pyknosed Nuclei (%) [2]: 25% and 27%
Population Tubulin-Different-Phenotype (%) [2]: 65% and 35%
Total Cell Count [2]: 236 and 252
Population Apoptotic (%) [3]: 32% and 43%
Population Fragmented Nuclei (%) [3]: 7%
Population Healthy Nuclei (%) [3]: 81%
Population Hoechst High Intensity Objects (%) [3]: 4% and 5%
Population Membrane Permeable-Phenotype (%) [3]: 0%
Population Mitochondria Different-Phenotype (%) [3]: 40% and 52%
Population Mitotic Cells (%) [3]: 67% and 56%
Population Normal (%) [3]: 95% and 94%
Population Pyknosed Nuclei (%) [3]: 11%
Population Tubulin-Different-Phenotype (%) [3]: 31% and 18%
Total Cell Count [3]: 507 and 446
Population Apoptotic (%) [4]: 56% and 62%
Population Fragmented Nuclei (%) [4]: 13% and 5%
Population Healthy Nuclei (%) [4]: 65% and 71%
Population Hoechst High Intensity Objects (%) [4]: 11% and 9%
Population Membrane Permeable-Phenotype (%) [4]: 0%
Population Mitochondria Different-Phenotype (%) [4]: 89% and 97%
Population Mitotic Cells (%) [4]: 44% and 37%
Population Normal (%) [4]: 88% and 90%
Population Pyknosed Nuclei (%) [4]: 21% and 23%
Population Tubulin-Different-Phenotype (%) [4]: 73% and 43%
Total Cell Count [4]: 270 and 243
Population Apoptotic (%) [5]: 30% and 31%
Population Fragmented Nuclei (%) [5]: 11% and 12%
Population Healthy Nuclei (%) [5]: 78% and 79%
Population Hoechst High Intensity Objects (%) [5]: 4% and 3%
Population Membrane Permeable-Phenotype (%) [5]: 0%
Population Mitochondria Different-Phenotype (%) [5]: 28% and 32%
Population Mitotic Cells (%) [5]: 69% and 68%
Population Normal (%) [5]: 95% and 96%
Population Pyknosed Nuclei (%) [5]: 9% and 8%
Population Tubulin-Different-Phenotype (%) [5]: 18% and 17%
Total Cell Count [5]: 742 and 655
Population Apoptotic (%) [6]: 67% and 65%
Population Fragmented Nuclei (%) [6]: 14% and 12%
Population Healthy Nuclei (%) [6]: 72%
Population Hoechst High Intensity Objects (%) [6]: 5%
Population Membrane Permeable-Phenotype (%) [6]: 0%
Population Mitochondria Different-Phenotype (%) [6]: 72% and 90%
Population Mitotic Cells (%) [6]: 32% and 34%
Population Normal (%) [6]: 94%
Population Pyknosed Nuclei (%) [6]: 13% and 15%
Population Tubulin-Different-Phenotype (%) [6]: 43% and 62%
Total Cell Count [6]: 347 and 283

CC(C)C[C@@H]1NC(=O)[C@@H](C(C)C)NC(=O)[C@@H]2CCCN2C(=O)[C@@H](CC(=O)O)NC(=O)[C@@H](Cc2c[nH]c3ccccc23)NC1=O [BQ-123] (cyclo(L[dW][dD]P[dV]))
Population Apoptotic (%) [1]: 46%
Population Fragmented Nuclei (%) [1]: 7% and 5%
Population Healthy Nuclei (%) [1]: 80% and 82%
Population Hoechst High Intensity Objects (%) [1]: 4% and 7%
Population Membrane Permeable-Phenotype (%) [1]: 0%
Population Mitochondria Different-Phenotype (%) [1]: 39% and 59%
Population Mitotic Cells (%) [1]: 53%
Population Normal (%) [1]: 95% and 92%
Population Pyknosed Nuclei (%) [1]: 11%
Population Tubulin-Different-Phenotype (%) [1]: 32% and 19%
Total Cell Count [1]: 376 and 392
Population Apoptotic (%) [2]: 30% and 71%
Population Fragmented Nuclei (%) [2]: 7% and 5%
Population Healthy Nuclei (%) [2]: 78%
Population Hoechst High Intensity Objects (%) [2]: 7% and 11%
Population Membrane Permeable-Phenotype (%) [2]: 0%
Population Mitochondria Different-Phenotype (%) [2]: 48% and 65%
Population Mitotic Cells (%) [2]: 69% and 28%
Population Normal (%) [2]: 92% and 88%
Population Pyknosed Nuclei (%) [2]: 14% and 16%
Population Tubulin-Different-Phenotype (%) [2]: 31% and 22%
Total Cell Count [2]: 387 and 265
Population Apoptotic (%) [3]: 26% and 40%
Population Fragmented Nuclei (%) [3]: 10% and 7%
Population Healthy Nuclei (%) [3]: 79% and 82%
Population Hoechst High Intensity Objects (%) [3]: 3% and 5%
Population Membrane Permeable-Phenotype (%) [3]: 0%
Population Mitochondria Different-Phenotype (%) [3]: 27% and 35%
Population Mitotic Cells (%) [3]: 73% and 59%
Population Normal (%) [3]: 96% and 94%
Population Pyknosed Nuclei (%) [3]: 9%
Population Tubulin-Different-Phenotype (%) [3]: 21% and 14%
Total Cell Count [3]: 497 and 538
Population Apoptotic (%) [4]: 25% and 57%
Population Fragmented Nuclei (%) [4]: 11% and 8%
Population Healthy Nuclei (%) [4]: 77% and 78%
Population Hoechst High Intensity Objects (%) [4]: 6% and 7%
Population Membrane Permeable-Phenotype (%) [4]: 0%
Population Mitochondria Different-Phenotype (%) [4]: 31% and 50%
Population Mitotic Cells (%) [4]: 75% and 42%
Population Normal (%) [4]: 93% and 92%
Population Pyknosed Nuclei (%) [4]: 11% and 12%
Population Tubulin-Different-Phenotype (%) [4]: 24% and 18%
Total Cell Count [4]: 511 and 302
Population Apoptotic (%) [5]: 21% and 24%
Population Fragmented Nuclei (%) [5]: 11%
Population Healthy Nuclei (%) [5]: 79% and 81%
Population Hoechst High Intensity Objects (%) [5]: 3% and 5%
Population Membrane Permeable-Phenotype (%) [5]: 0% and 1%
Population Mitochondria Different-Phenotype (%) [5]: 22% and 18%
Population Mitotic Cells (%) [5]: 78% and 75%
Population Normal (%) [5]: 96% and 94%
Population Pyknosed Nuclei (%) [5]: 9% and 7%
Population Tubulin-Different-Phenotype (%) [5]: 15% and 10%
Total Cell Count [5]: 719 and 777
Population Apoptotic (%) [6]: 25% and 40%
Population Fragmented Nuclei (%) [6]: 16% and 11%
Population Healthy Nuclei (%) [6]: 77% and 80%
Population Hoechst High Intensity Objects (%) [6]: 3%
Population Membrane Permeable-Phenotype (%) [6]: 1% and 0%
Population Mitochondria Different-Phenotype (%) [6]: 21% and 29%
Population Mitotic Cells (%) [6]: 75% and 59%
Population Normal (%) [6]: 96%
Population Pyknosed Nuclei (%) [6]: 6% and 8%
Population Tubulin-Different-Phenotype (%) [6]: 15% and 16%
Total Cell Count [6]: 756 and 477

Reference: ChEMBL document CHEMBL5724801, “EUbOPEN Chemogenomics Library - Multiplex” (2024)
